From ChEMBL document CHEMBL1141169, “Discovery of 5-arylsulfonamido-3-(pyrrolidin-2-ylmethyl)-1H-indole derivatives as potent, selective 5-HT6 receptor agonists and antagonists” (J Med Chem, 2005)

Experiments:
[1] = molecular target: T1, 5-hydroxytryptamine receptor 6 (Homo sapiens, UniProt P50406); assay: Inhibition of [3H]LSD binding to human 5-hydroxytryptamine 6 receptor expressed in HeLa cells; type: cell-based
Procedure, shortened: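 Competition binding against [3H]-LSD on cloned human 5-HT6 receptors stably expressed in HeLa cells. Ki determined in triplicate; single-point lines are % inhibition at 1000 nM.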

[2] = molecular target: T1, 5-hydroxytryptamine receptor 6; assay: Effective agonist concentration in cAMP release assay in HeLa cells expressing human 5-hydroxytryptamine 6 receptor; type: functional, cell-based
Procedure, shortened: (§1)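 cAMP production read out across a range of ligand concentrations in HeLa cells stably transfected with the human 5-HT6 receptor, ligand given alone as agonist. EC50 and Emax each determined in triplicate.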

[3] = molecular target: T1, 5-hydroxytryptamine receptor 6; assay: Maximum percentage agonism of cAMP production in HeLa cells expressing human 5-hydroxytryptamine 6 receptor; type: functional, cell-based; procedure, shortened: as §1
[4] = molecular target: T1, 5-hydroxytryptamine receptor 6; assay: Inhibition of 5-HT stimulated cAMP production in HeLa cells expressing human 5-hydroxytryptamine 6 receptor; type: functional, cell-based
Procedure, shortened: (§2)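 Antagonist mode: cAMP production in HeLa cells stably transfected with the human 5-HT6 receptor was stimulated with 5-HT, and inhibition was measured across a range of ligand concentrations. IC50 and Imax each determined in triplicate.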

[5] = molecular target: T1, 5-hydroxytryptamine receptor 6; assay: Maximum percentage inhibition of 5-HT stimulated cAMP production in HeLa cells expressing 5-hydroxytryptamine 6 receptor; type: functional, cell-based; procedure, shortened: as §2

T1 sequence (P50406 whole entry): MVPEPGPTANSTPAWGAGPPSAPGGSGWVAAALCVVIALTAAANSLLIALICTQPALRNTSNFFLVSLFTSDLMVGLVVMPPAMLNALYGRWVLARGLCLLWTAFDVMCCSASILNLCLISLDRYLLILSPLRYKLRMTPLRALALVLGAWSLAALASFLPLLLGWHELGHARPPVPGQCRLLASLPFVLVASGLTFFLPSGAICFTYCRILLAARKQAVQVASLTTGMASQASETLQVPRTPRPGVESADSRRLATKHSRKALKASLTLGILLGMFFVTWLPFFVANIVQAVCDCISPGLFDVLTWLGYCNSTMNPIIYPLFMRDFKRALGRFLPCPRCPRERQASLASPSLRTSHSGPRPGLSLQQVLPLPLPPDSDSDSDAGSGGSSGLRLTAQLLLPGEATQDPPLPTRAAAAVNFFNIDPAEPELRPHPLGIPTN

Row | Compound | Ki [1] [nM] | EC50 [2] [nM] | Emax [3] [%] | IC50 [4] [nM] | Imax [5] [%]
1 | O=S(=O)(Nc1ccc2[nH]cc(C[C@@H]3CCCN3)c2c1)c1cccc(Cl)c1 | 36 | – | – | – | –
2 | CN1CCC[C@@H]1Cc1c[nH]c2ccc(NS(=O)(=O)c3ccc(F)cc3)cc12 | 1 | 1.1 | 85 | – | –
3 | CN1CCC[C@H]1Cc1c[nH]c2ccc(NS(=O)(=O)c3ccc4ccccc4c3)cc12 | 1 | – | – | 10.4 | 95
4 | CN1CCC[C@H]1Cc1c[nH]c2ccc(NS(=O)(=O)c3ccccc3)cc12 | 16 | – | – | – | –
5 | CN1CCC[C@H]1Cc1c[nH]c2ccc(NS(=O)(=O)c3cccc(Cl)c3)cc12 | 11 | – | – | – | –
6 | O=S(=O)(Nc1ccc2[nH]cc(C[C@H]3CCCN3)c2c1)c1ccc(OC(F)(F)F)cc1 | 5 | 4.2 | 86 | – | –
7 | CC(C)c1ccc(S(=O)(=O)Nc2ccc3[nH]cc(C[C@H]4CCCN4)c3c2)cc1 | 1 | – | – | – | –
8 | O=S(=O)(Nc1ccc2[nH]cc(C[C@H]3CCCN3)c2c1)c1ccc(F)cc1F | 8 | 5.2 | 78 | – | –
9 | O=S(=O)(Nc1ccc2[nH]cc(C[C@H]3CCCN3)c2c1)c1ccc(Cl)cc1 | 3 | 4.5 | 99 | – | –
10 | O=S(=O)(Nc1ccc2[nH]cc(C[C@H]3CCCN3)c2c1)c1ccc(Cl)c(Cl)c1 | 3 | – | – | – | –
11 | CN1CCC[C@H]1Cc1c[nH]c2ccc(NS(=O)(=O)c3ccccc3Br)cc12 | 5 | – | – | 0.8 | 75
12 | CN1CCC[C@@H]1Cc1c[nH]c2ccc(NS(=O)(=O)c3cccc(C(F)(F)F)c3)cc12 | 1 | 3.2 | 90 | – | –
13 | CC(C)c1ccc(S(=O)(=O)Nc2ccc3[nH]cc(C[C@@H]4CCCN4C)c3c2)cc1 | 3 | – | – | 21.1 | 76
14 | CN1CCC[C@H]1Cc1c[nH]c2ccc(NS(=O)(=O)c3ccc(Br)cc3)cc12 | 9 | – | – | 1.6 | 85
15 | COc1ccc(S(=O)(=O)Nc2ccc3[nH]cc(C[C@H]4CCCN4C)c3c2)cc1 | 1 | 2.2 | 83 | – | –
16 | O=S(=O)(Nc1ccc2[nH]cc(C[C@H]3CCCN3)c2c1)c1ccc(F)cc1 | 4 | – | – | – | –
17 | O=S(=O)(Nc1ccc2[nH]cc(C[C@H]3CCCN3)c2c1)c1ccc(I)cc1 | 1 | – | – | – | –
18 | Cc1ccc(S(=O)(=O)Nc2ccc3[nH]cc(C[C@H]4CCCN4)c3c2)cc1 | 4 | – | – | – | –
19 | CN1CCC[C@@H]1Cc1c[nH]c2ccc(NS(=O)(=O)c3ccc4ccccc4c3)cc12 | 1 | – | – | – | –
20 | CN1CCC[C@@H]1Cc1c[nH]c2ccc(NS(=O)(=O)c3ccccc3F)cc12 | 1 | 1.3 | 91 | – | –
21 | COc1ccc(S(=O)(=O)Nc2ccc3[nH]cc(C[C@@H]4CCCN4C)c3c2)cc1 | 34 | – | – | – | –
22 | CN1CCC[C@H]1Cc1c[nH]c2ccc(NS(=O)(=O)c3ccc(C(F)(F)F)cc3)cc12 | 10 | – | – | 21.6 | 78
23 | O=S(=O)(Nc1ccc2[nH]cc(C[C@H]3CCCN3)c2c1)c1ccccc1 | 4 | 1.4 | 73 | – | –

Row | Compound | Ki [1] [nM] | EC50 [2] [nM] | Emax [3] [%] | IC50 [4] [nM] | Imax [5] [%]
24 | O=S(=O)(Nc1ccc2[nH]cc(C[C@H]3CCCN3)c2c1)c1ccccc1F | 4 | – | – | – | –
25 | CN1CCC[C@H]1Cc1c[nH]c2ccc(NS(=O)(=O)c3cccc(C(F)(F)F)c3)cc12 | 12 | – | – | 14.1 | 78
26 | O=S(=O)(Nc1ccc2[nH]cc(C[C@H]3CCCN3)c2c1)c1ccc(Br)cc1 | 3 | – | – | – | –
27 | CN1CCC[C@H]1Cc1c[nH]c2ccc(NS(=O)(=O)c3ccc(F)cc3Cl)cc12 | 35 | – | – | – | –
28 | O=S(=O)(Nc1ccc2[nH]cc(C[C@H]3CCCN3)c2c1)c1cccc(C(F)(F)F)c1 | 4 | 5.8 | 77 | – | –
29 | O=S(=O)(Nc1ccc2[nH]cc(C[C@@H]3CCCN3)c2c1)c1ccc(F)cc1F | 131 | – | – | – | –
30 | CN1CCC[C@@H]1Cc1c[nH]c2ccc(NS(=O)(=O)c3ccc(C(F)(F)F)cc3)cc12 | 0.4 | 4.5 | 85 | – | –
31 | Cc1noc(C)c1S(=O)(=O)Nc1ccc2[nH]cc(C[C@H]3CCCN3C)c2c1 | 1 | 0.8 | 77 | – | –
32 | CN1CCC[C@@H]1Cc1c[nH]c2ccc(NS(=O)(=O)c3ccc(OC(F)(F)F)cc3)cc12 | 1 | 2.9 | 94 | – | –
33 | CN1CCC[C@H]1Cc1c[nH]c2ccc(NS(=O)(=O)c3ccc(Cl)c(Cl)c3)cc12 | 7 | – | – | – | –
34 | Cc1ccc(S(=O)(=O)Nc2ccc3[nH]cc(C[C@H]4CCCN4C)c3c2)cc1 | 1 | 1.3 | 79 | – | –
35 | Cc1c(S(=O)(=O)Nc2ccc3[nH]cc(C[C@@H]4CCCN4C)c3c2)sc2ccc(Cl)cc12 | 2 | – | – | 1.1 | 91
36 | O=S(=O)(Nc1ccc2[nH]cc(C[C@@H]3CCCN3)c2c1)c1ccc(Br)cc1 | 57 | – | – | – | –
37 | CC(C)c1ccc(S(=O)(=O)Nc2ccc3[nH]cc(C[C@H]4CCCN4C)c3c2)cc1 | 1 | – | – | – | –
38 | CN1CCC[C@@H]1Cc1c[nH]c2ccc(NS(=O)(=O)c3ccc(Cl)c(Cl)c3)cc12 | 1 | – | – | – | –
39 | CN1CCC[C@@H]1Cc1c[nH]c2ccc(NS(=O)(=O)c3ccc(I)cc3)cc12 | 0.3 | 2.7 | 72 | – | –
40 | CN1CCC[C@H]1Cc1c[nH]c2ccc(NS(=O)(=O)c3ccccc3Cl)cc12 | 22 | – | – | – | –
41 | O=S(=O)(Nc1ccc2[nH]cc(C[C@H]3CCCN3)c2c1)c1cccc(Cl)c1 | 2 | 1 | 92 | – | –
42 | O=S(=O)(Nc1ccc2[nH]cc(C[C@H]3CCCN3)c2c1)c1ccc(F)cc1Cl | 9 | – | – | – | –
43 | CN1CCC[C@@H]1Cc1c[nH]c2ccc(NS(=O)(=O)c3ccccc3)cc12 | 1 | – | – | – | –
44 | CN1CCC[C@H]1Cc1c[nH]c2ccc(NS(=O)(=O)c3ccc(OC(F)(F)F)cc3)cc12 | 8 | 180 | 68 | 25.8 | 85
45 | COc1ccc(Cl)cc1S(=O)(=O)Nc1ccc2[nH]cc(C[C@@H]3CCCN3C)c2c1 | 24 | – | – | – | –
